{"source": "ChEMBL document CHEMBL1131179", "about": "“Structural optimization affording 2-(R)-(1-(R)-3, 5-bis(trifluoromethyl)phenylethoxy)-3-(S)-(4-fluoro)phenyl-4- (3-oxo-1,2,4-triazol-5-yl)methylmorpholine, a potent, orally active, long-acting morpholine acetal human NK-1 receptor antagonist” (J Med Chem, 1998)", "key": {"[1]": {"system": "Cavia porcellus", "assay": "Inhibition of resiniferatoxin-induced systemic vascular leakage in guinea pig (SYVAL) upon oral administration at 1 hr", "type": "functional", "details": "read-out: ID50 (the source's name)", "procedure,_shortened": "(§1)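 Guinea pigs dosed orally 1 or 24 h before iv resiniferatoxin challenge (400 µL/kg over 30 s, penile vein), given 10 min after Evans Blue. Killed 10 min post-challenge. Bladder, trachea and esophagus dried (24 h, 65 °C) and extracted with plasma in formamide (65 °C, 24 h). Extravasation read at OD620-650 against plasma, as mg plasma/g dry tissue. n = 4-12 per point; ID50 by nonlinear least-squares regression of mean data.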"}, "[2]": {"system": "Gerbillinae", "assay": "Inhibition of GR 73632-induced foot tapping in gerbils upon intravenous administration of compound", "type": "functional", "details": "read-out: ID50 (the source's name)", "procedure,_shortened": "(§2)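 Male or female Mongolian gerbils (35–70 g) under isoflurane/oxygen anaesthesia. Test compound or vehicle is given iv into the jugular vein at 5 mL/kg. At 0, 4 or 24 h, GR 73,632 (3 pmol) is infused icv via a needle 4.5 mm below bregma. Hind foot tapping is timed for 5 min after recovery. 3–9 animals per dose. ID50 by nonlinear least-squares regression of mean data.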"}, "[3]": {"system": "Gerbillinae", "assay": "Inhibition of GR 73632-induced foot tapping in gerbils upon intravenous administration of compound after 24 hr", "type": "functional", "details": "read-out: ID50 (the source's name)", "procedure,_shortened": "as §2"}, "[4]": {"system": "Cavia porcellus", "assay": "Inhibition of resiniferatoxin-induced systemic vascular leakage in guinea pig (SYVAL) upon oral administration at 24 hr r", "type": "functional", "procedure,_shortened": "as §1"}, "[5]": {"system": "Gerbillinae", "assay": "Inhibition of GR 73632-induced foot tapping in gerbils upon intravenous administration of compound after 4 hr", "type": "functional", "details": "read-out: ID50 (the source's name)", "procedure,_shortened": "as §2"}, "[6]": {"target": "Substance-P receptor (Homo sapiens, UniProt P25103)", "sequence (P25103 whole entry)": "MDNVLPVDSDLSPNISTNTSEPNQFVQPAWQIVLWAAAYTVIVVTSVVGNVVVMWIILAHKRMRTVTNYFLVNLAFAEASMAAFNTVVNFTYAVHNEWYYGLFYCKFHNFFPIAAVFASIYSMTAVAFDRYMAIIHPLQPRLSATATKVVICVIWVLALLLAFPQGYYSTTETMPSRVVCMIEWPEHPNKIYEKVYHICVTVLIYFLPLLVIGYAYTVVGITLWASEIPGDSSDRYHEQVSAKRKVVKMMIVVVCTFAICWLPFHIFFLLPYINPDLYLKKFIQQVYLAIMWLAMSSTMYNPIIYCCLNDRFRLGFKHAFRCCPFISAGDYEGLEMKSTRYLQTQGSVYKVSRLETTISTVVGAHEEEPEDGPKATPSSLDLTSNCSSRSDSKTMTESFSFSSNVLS", "assay": "Displacement of [125I]-labeled SP from the human Tachykinin receptor 1 expressed in CHO cells", "type": "cell-based"}, "[7]": {"system": "Mustela putorius furo", "assay": "compound was tested for antiemetic action in ferret at 3 mg/kg after peroral administration followed by emetogen (cisplatin) challenge at 10 mg/kg, iv after 60 min"}, "[8]": {"system": "Mustela putorius furo", "assay": "compound was tested for antiemetic action in ferret at 3 mg/kg after peroral administration followed by emetogen (cisplatin) challenge at 10 mg/kg, iv after 60 min", "remark": "listed apart in the source"}, "[9]": {"system": "Mustela putorius furo", "assay": "compound was tested for antiemetic action in ferret at 3 mg/kg after peroral administration followed by emetogen (apomorphine) challenge at 0.25 mg/kg, sc", "type": "functional"}, "[10]": {"system": "Mustela putorius furo", "assay": "compound was tested for antiemetic action in ferret at 0.3 mg/kg after intravenous administration followed by emetogen (cisplatin) challenge at 10 mg/kg, iv after 3 min", "type": "functional", "procedure,_shortened": "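Male ferrets (1.0–2.0 kg) under halothane receive 0.3 mg/kg iv in PEG 300 vehicle, then cisplatin 10 mg/kg iv 3 min later. Retches and vomits are counted over 240 min and compared with vehicle controls. 4–7 animals per group.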"}, "[11]": {"system": "Mustela putorius furo", "assay": "compound was tested for antiemetic action in ferret at 3 mg/kg after peroral administration followed by emetogen (morphine) challenge at 0.5 mg/kg, sc", "type": "functional", "procedure,_shortened": "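Male ferrets (1.0–2.0 kg) receive 3.0 mg/kg po in 0.5% Methocel or vehicle. 60 min later they get a sc emetogen: apomorphine or morphine 0.5 mg/kg. Retches and vomits are counted for 30 min versus vehicle controls. 4–7 animals per group.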"}, "[12]": {"system": "Mustela putorius furo", "assay": "compound was tested for antiemetic action in ferret at 3 mg/kg after peroral administration followed by emetogen (cisplatin) challenge at 10 mg/kg, iv after 60 min", "remark": "listed apart in the source"}, "[13]": {"system": "Mustela putorius furo", "assay": "compound was tested for antiemetic action in ferret at 3 mg/kg after peroral administration followed by emetogen (cisplatin) challenge at 10 mg/kg, iv after 60 min", "remark": "listed apart in the source"}}}
{"smiles": "COc1ccc(OC(F)(F)F)cc1CN[C@H]1CCCN[C@H]1c1ccccc1", "note": "(racemic)", "values": [{"measurement": "ED50", "setting": "[1]", "result": 0.01, "unit": "mg/kg"}, {"measurement": "ED50", "setting": "[2]", "result": 0.03, "unit": "mg/kg"}, {"measurement": "ED50", "setting": "[3]", "result": 5.37, "unit": "mg/kg"}, {"measurement": "ID90", "setting": "[4]", "result": ">10", "unit": "mg/kg"}, {"measurement": "ED50", "setting": "[5]", "result": 0.24, "unit": "mg/kg"}]}
{"smiles": "C[C@H](O[C@H]1OCCN(Cc2n[nH]c(O)n2)[C@H]1c1ccccc1)c1cc(C(F)(F)F)cc(C(F)(F)F)c1", "values": [{"measurement": "ED50", "setting": "[1]", "result": 0.01, "unit": "mg/kg"}, {"measurement": "IC50", "setting": "[6]", "result": 0.09, "unit": "nM"}, {"measurement": "ED50", "setting": "[2]", "result": 0.16, "unit": "mg/kg"}, {"measurement": "ED50", "setting": "[3]", "result": 1.11, "unit": "mg/kg"}, {"measurement": "ID90", "setting": "[4]", "result": 2.3, "unit": "mg/kg"}, {"measurement": "ED50", "setting": "[5]", "result": 0.04, "unit": "mg/kg"}]}
{"smiles": "O=c1[nH]nc(CN2CCO[C@H](OCc3cc(C(F)(F)F)cc(C(F)(F)F)c3)[C@@H]2c2ccccc2)[nH]1", "values": [{"measurement": "ED50", "setting": "[1]", "result": 0.006, "unit": "mg/kg"}, {"measurement": "ED50", "setting": "[2]", "result": 0.85, "unit": "mg/kg"}, {"measurement": "ED50", "setting": "[3]", "result": 2.88, "unit": "mg/kg"}, {"measurement": "ID90", "setting": "[4]", "result": 5.4, "unit": "mg/kg"}]}
{"smiles": "COc1ccc(-n2nnnc2C(F)(F)F)cc1CN[C@H]1CCCN[C@H]1c1ccccc1", "note": "[VOFOPITANT]", "values": [{"measurement": "ED50", "setting": "[1]", "result": 0.007, "unit": "mg/kg"}, {"measurement": "IC50", "setting": "[6]", "result": 0.08, "unit": "nM"}, {"measurement": "ID90", "setting": "[4]", "result": ">10", "unit": "mg/kg"}]}
{"smiles": "O=c1[nH]nc(CN2CCO[C@H](OCc3cc(C(F)(F)F)cc(C(F)(F)F)c3)[C@@H]2c2ccc(F)cc2)[nH]1", "values": [{"measurement": "ED50", "setting": "[1]", "result": 0.008, "unit": "mg/kg"}, {"measurement": "IC50", "setting": "[6]", "result": 0.07, "unit": "nM"}, {"measurement": "ED50", "setting": "[2]", "result": 0.3, "unit": "mg/kg"}, {"measurement": "ED50", "setting": "[3]", "result": 1.24, "unit": "mg/kg"}, {"measurement": "ID90", "setting": "[4]", "result": 2.3, "unit": "mg/kg"}, {"measurement": "ED50", "setting": "[5]", "result": 0.07, "unit": "mg/kg"}]}
{"smiles": "C[C@@H](O[C@H]1OCCN(Cc2n[nH]c(O)n2)[C@H]1c1ccccc1)c1cccc(C(F)(F)F)c1", "values": [{"measurement": "IC50", "setting": "[6]", "result": 0.27, "unit": "nM"}]}
{"smiles": "C[C@@H](O[C@H]1OCCN(Cc2n[nH]c(=O)[nH]2)[C@H]1c1ccccc1)c1cc(C(F)(F)F)cc(C(F)(F)F)c1", "values": [{"measurement": "IC50", "setting": "[6]", "result": 0.88, "unit": "nM"}]}
{"smiles": "COc1ccc(-n2nnnc2C(F)(F)F)cc1CNC1CCCNC1c1ccccc1", "note": "(racemic)", "values": [{"measurement": "ED50", "setting": "[2]", "result": 0.04, "unit": "mg/kg"}, {"measurement": "ED50", "setting": "[3]", "result": "> 10", "unit": "mg/kg"}, {"measurement": "ED50", "setting": "[5]", "result": 0.02, "unit": "mg/kg"}]}
{"smiles": "C[C@@H](O[C@H]1OCCN(Cc2n[nH]c(=O)[nH]2)[C@H]1c1ccc(F)cc1)c1cc(C(F)(F)F)cc(C(F)(F)F)c1", "note": "[APREPITANT]", "values": [{"measurement": "Control retches", "setting": "[7]", "result": 154.8}, {"measurement": "Control vomits", "setting": "[8]", "result": 22.3}, {"measurement": "ED50", "setting": "[1]", "result": 0.008, "unit": "mg/kg"}, {"measurement": "Control retches", "setting": "[9]", "result": 28.3}, {"measurement": "Control vomits", "setting": "[9]", "result": 3.3}, {"measurement": "Retches", "setting": "[9]", "result": 4.1}, {"measurement": "Vomits", "setting": "[9]", "result": 0.7}, {"measurement": "ED50", "setting": "[2]", "result": 0.36, "unit": "mg/kg"}, {"measurement": "ED50", "setting": "[3]", "result": 0.33, "unit": "mg/kg"}, {"measurement": "ID90", "setting": "[4]", "result": 1.8, "unit": "mg/kg"}, {"measurement": "Control retches", "setting": "[10]", "result": 100}, {"measurement": "Control vomits", "setting": "[10]", "result": 12.7}, {"measurement": "Retches", "setting": "[10]", "result": 5.3}, {"measurement": "Vomits", "setting": "[10]", "result": 1}, {"measurement": "Control retches", "setting": "[11]", "result": 44.7}, {"measurement": "Control vomits", "setting": "[11]", "result": 5.5}, {"measurement": "Retches", "setting": "[11]", "result": 6}, {"measurement": "Vomits", "setting": "[11]", "result": 0.5}, {"measurement": "Retches", "setting": "[12]", "result": 2.8}, {"measurement": "Vomits", "setting": "[13]", "result": 0.5}, {"measurement": "ED50", "setting": "[5]", "result": 0.04, "unit": "mg/kg"}]}
{"smiles": "C[C@@H](O[C@H]1OCCN(Cc2n[nH]c(O)n2)[C@H]1c1ccccc1)c1cc(F)cc(C(F)(F)F)c1", "values": [{"measurement": "IC50", "setting": "[6]", "result": 0.1, "unit": "nM"}]}
